Results on 41 molecules are retold here after ChEMBL document CHEMBL2331102 (Bioorg Med Chem, 2013).

For one series, the system named is Trypanosoma cruzi. The series is described as follows: Antitrypanosomal activity against Trypanosoma cruzi Tulahuen TcVI extracellular trypomastigotes forms transfected with beta-galactosidase gene infected in rat L6 cells assessed as inhibition of parasite growth after 4 days. The class given is functional, organism-based. The following applies: L6, 96 h. The procedure, abridged: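 L6 rat skeletal myoblasts were infected with extracellular trypomastigotes of β-galactosidase-transfected T. cruzi Tulahuen TcVI. After 48 h to establish infection, compound was added and incubation continued 4 days, exposing trypomastigote and intracellular amastigote forms.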

Series [1] can be described thus: Selectivity index, ratio of IC50 for rat L6 cells to IC50 for Trypanosoma cruzi Tulahuen TcVI extracellular trypomastigotes forms. The series is classed as toxicity, cell-based. The following applies: read-out: Ratio IC50. The method, boiled down:
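Ratio of the L6 myoblast cytotoxicity IC50 to the IC50 against β-galactosidase-expressing T. cruzi Tulahuen TcVI.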

For another series, the system named is L6. The series is described as follows: Cytotoxicity against rat L6 cells after 72 hrs by Alamar Blue assay. The class given is cell-based. The following applies: L6, 72 h. The procedure, abridged: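 Counter-screen for cytotoxicity in uninfected L6 rat skeletal muscle myoblasts, with IC50 recorded in µM.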
(In general: The colour change of resazurin is a common sign of viable cells or microbes.)

Series [2] is described as follows: Kinetic solubility of the compound at pH 6.5 phosphate buffer by nephelometric analysis. The following applies: read-out: Kinetic_solubility. The class given is physicochemical. The method, boiled down: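 Kinetic solubility in phosphate buffer at pH 6.5, determined by nephelometry and reported in µg/mL.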
For the next series, the target named is CYP3A4/5 (Homo sapiens, UniProt P08684+P20815). The series is described as follows: Inhibition of CYP3A4/5 in human liver microsomes assessed as reduction in testosterone-beta-hydroxylation. The class given is ADME, Microsome. The following applies: probe testosterone. The procedure, abridged: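 CYP3A4 inhibition measured as inhibition of testosterone β-hydroxylation, reported as IC50 (µM).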

SMILES strings stand for the structures. Values after ≈ are worked out from the molar mass of the structure shown.

As to `Fc1cc(Cl)ccc1C(c1cccnc1)N1CCN(c2ncccn2)CC1` (stereo not drawn), in the series with Trypanosoma cruzi, the concentration for half-maximal inhibition (IC50) – broadly, the concentration that inhibits the measured activity by half – is 0.026 µM. For the same molecule, in series [1], the selectivity ratio was greater than 100.

In the case of `O=C(c1ccccc1)N1CCN(C(c2cccnc2)c2ccc(Cl)cc2F)CC1` (stereo not drawn), the IC50 with Trypanosoma cruzi turned out to be 0.07 µM. The selectivity ratio in series [1] is greater than 100.

As to `CC(C)c1ccc(S(=O)(=O)N2CCN(C(c3cncnc3)c3ccc(Cl)cc3F)CC2)cc1` (stereo not drawn), the 50% inhibitory concentration (IC50) is 0.018 µM in the series with Trypanosoma cruzi and greater than 100 µM in the series with L6. The selectivity ratio in series [1] was greater than 100.

Consider `CS(=O)(=O)N1CCN(C(c2ccc(C(F)(F)F)cc2)c2cncnc2)CC1` (stereo not drawn), for which the half-inhibitory concentration (IC50) with Trypanosoma cruzi is 0.769 µM; with L6, greater than 100 µM. Besides, in series [1], the selectivity ratio was greater than 100.

For the molecule `CS(=O)(=O)N1CCN(C(c2ccc(Cl)cc2)c2cncnc2)CC1` (stereo not drawn), the 50% inhibitory concentration (IC50) in the series with Trypanosoma cruzi was 0.88 µM; with L6 it was greater than 100 µM. Besides, in series [1], the selectivity ratio was greater than 100.

With `COc1ccccc1N1CCN(C(c2ccc(Cl)cc2)c2cccnc2)CC1` (stereo not drawn), in the series with Trypanosoma cruzi, the 50% inhibitory concentration (IC50) was 0.02 µM. Besides, the selectivity ratio in series [1] was greater than 100.

Turning to `N#Cc1ccc(C(c2cccnc2)N2CCN(C(=O)C3CC3)CC2)cc1` (stereo not drawn), the IC50 is 0.281 µM in the series with Trypanosoma cruzi and greater than 100 µM with L6. The selectivity ratio in series [1] was greater than 100.

With `O=C(Nc1ccc(Cl)cc1)N1CCN(C(c2cncnc2)c2ccc(Cl)cc2F)CC1` (stereo not drawn), the IC50 with Trypanosoma cruzi amounted to 0.01 µM; at CYP3A4/5, 0.3 µM. Also, the solubility kinetic in series [2] came out at 3.1 µg/mL (≈ 6.73 µM). Moreover, in series [1], the selectivity ratio is greater than 100.

`O=C(Cn1ccnc1[N+](=O)[O-])NCc1ccccc1` [BENZNIDAZOLE]: the figures for the IC50 in the series with Trypanosoma cruzi and in the series on L6 were 1.15 µM and greater than 100 µM, respectively.

Consider `O=C(Oc1ccccc1)N1CCN(C(c2ccc(Cl)cc2)c2cccnc2)CC1` (stereo not drawn), for which the 50% inhibitory concentration (IC50) in the series on Trypanosoma cruzi came out at 0.008 µM. Also, in series [1], the selectivity ratio is greater than 100.

Turning to `CS(=O)(=O)N1CCN(C(c2ccc(C(F)(F)F)cc2)c2cccnc2)CC1` (stereo not drawn), the figures for the IC50 with Trypanosoma cruzi and with L6 were 0.077 µM and greater than 100 µM, respectively. Also, in series [1], the selectivity ratio is greater than 100.

As for `CS(=O)(=O)N1CCN(C(c2ccc(C#N)cc2)c2cccnc2)CC1` (stereo not drawn), the figures for the IC50 in the series with Trypanosoma cruzi and in the series on L6 were 0.365 µM and greater than 100 µM, respectively. In addition, the selectivity ratio in series [1] is greater than 100.

For `CS(=O)(=O)N1CCN(C(c2cccnc2)c2ccc(C(F)(F)F)cc2F)CC1` (stereo not drawn), the half-inhibitory concentration (IC50) in the series with Trypanosoma cruzi was 0.028 µM; at CYP3A4/5, 1 µM. Moreover, in series [2], the solubility kinetic is 25 µg/mL (≈ 59.9 µM). In series [1], the selectivity ratio was greater than 100.

On to `O=S(=O)(c1ccc(Cl)cc1)N1CCN(C(c2ccc(Cl)cc2)c2cccnc2)CC1` (stereo not drawn), for which, in the series on Trypanosoma cruzi, the IC50 stood at 0.024 µM. For the same molecule, the selectivity ratio in series [1] was greater than 100.

Turning to `O=C(c1ccccc1)N1CCN(C(c2ccc(Cl)cc2)c2cccnc2)CC1` (stereo not drawn), the concentration for half-maximal inhibition (IC50) with Trypanosoma cruzi was 0.068 µM. Further, the selectivity ratio in series [1] was greater than 100.

Take `CC(C)(C)C(=O)N1CCN(C(c2cccnc2)c2ccc(Cl)cc2F)CC1` (stereo not drawn): the IC50 was found to be 0.019 µM in the series with Trypanosoma cruzi and 1 µM on CYP3A4/5. Moreover, the solubility kinetic in series [2] is 12.5 µg/mL (≈ 32.1 µM). Also, the selectivity ratio in series [1] is greater than 100.

With `CN(C)C(=O)N1CCN(C(c2ccc(Cl)cc2)c2cccnc2)CC1` (stereo not drawn), the IC50 was 0.12 µM in the series with Trypanosoma cruzi and greater than 100 µM in the series on L6. Besides, the selectivity ratio in series [1] was greater than 100.

For `CC(C)(C)C(=O)N1CCN(C(c2ccc(C#N)cc2)c2cccnc2)CC1` (stereo not drawn), the 50% inhibitory concentration (IC50) in the series with Trypanosoma cruzi is 0.254 µM; in the series on L6, greater than 100 µM. In addition, the selectivity ratio in series [1] is greater than 100.

`CC(C)(C)OC(=O)N1CCN(C(c2cccnc2)c2ccc(Cl)cc2F)CC1` (stereo not drawn): the IC50 was determined as 0.02 µM in the series with Trypanosoma cruzi and 1.9 µM at CYP3A4/5. The solubility kinetic in series [2] was determined as 3.1 µg/mL (≈ 7.64 µM). The selectivity ratio in series [1] is greater than 100.

Take `CC(C)Oc1ccc(C(c2cccnc2)N2CCN(C(=O)C(C)C)CC2)cc1` (stereo not drawn): the IC50 was 0.035 µM in the series with Trypanosoma cruzi and greater than 100 µM in the series on L6. Further, in series [1], the selectivity ratio is greater than 100.

Take `CC(C)(C)OC(=O)N1CCN(C(c2ccc(C(F)(F)F)cc2)c2cccnc2)CC1` (stereo not drawn): in the series on Trypanosoma cruzi, the IC50 stood at 0.017 µM. For the same molecule, the selectivity ratio in series [1] was greater than 100.

Turning to `N#Cc1ccc(C(c2cccnc2)N2CCN(C(=O)NC3CC3)CC2)cc1` (stereo not drawn), the half-maximal inhibitory concentration (IC50) in the series with Trypanosoma cruzi was greater than 1 µM; with L6 it was greater than 100 µM. For the same molecule, the selectivity ratio in series [1] is greater than 100.

Consider `O=C(Oc1ccccc1)N1CCN(C(c2cccnc2)c2ccc(Cl)cc2F)CC1` (stereo not drawn), for which the 50% inhibitory concentration (IC50) in the series with Trypanosoma cruzi is 0.005 µM. Besides, the selectivity ratio in series [1] is greater than 100.

Regarding `O=C(C1CC1)N1CCN(C(c2cncnc2)c2ccc(Cl)cc2F)CC1` (stereo not drawn), the IC50 in the series with Trypanosoma cruzi was 0.171 µM; in the series on L6, greater than 100 µM. Moreover, the selectivity ratio in series [1] is greater than 100.

`Cc1noc(N2CCN(C(c3cccnc3)c3ccc(C(F)(F)F)cc3F)CC2)n1` (stereo not drawn): the half-inhibitory concentration (IC50) with Trypanosoma cruzi amounted to 0.017 µM. Moreover, the selectivity ratio in series [1] is greater than 100.

For the molecule `O=S(=O)(C1CCCCC1)N1CCN(C(c2ccc(Cl)cc2)c2cccnc2)CC1` (stereo not drawn), the IC50 with Trypanosoma cruzi worked out at 0.01 µM. Further, the selectivity ratio in series [1] is greater than 100.

Consider `CC(C)(C)C(=O)N1CCN(C(c2cccnc2)c2ccc(C(F)(F)F)cc2F)CC1` (stereo not drawn), for which the IC50 with Trypanosoma cruzi stood at 0.024 µM; at CYP3A4/5 it was 3.9 µM. Further, in series [2], the solubility kinetic came to 12.5 µg/mL (≈ 29.5 µM). Further, the selectivity ratio in series [1] is greater than 100.

With `O=C(C1CCCCC1)N1CCN(C(c2cccnc2)c2ccc(Cl)cc2F)CC1` (stereo not drawn), the 50% inhibitory concentration (IC50) was 0.028 µM with Trypanosoma cruzi and 3.9 µM at CYP3A4/5. The solubility kinetic in series [2] is 6.3 µg/mL (≈ 15.1 µM). In addition, the selectivity ratio in series [1] is greater than 100.

Regarding `CC(C)c1ccc(NC(=O)N2CCN(C(c3cncnc3)c3ccc(Cl)cc3F)CC2)cc1` (stereo not drawn), the IC50 with Trypanosoma cruzi is 0.007 µM. The selectivity ratio in series [1] is greater than 100.

Turning to `Fc1cc(Cl)ccc1C(c1cccnc1)N1CCN(c2ccccc2)CC1` (stereo not drawn), in the series with Trypanosoma cruzi, the IC50 stood at 0.018 µM. The selectivity ratio in series [1] was greater than 100.

On to `Clc1ccc(C(c2cccnc2)N2CCN(c3ccccc3)CC2)cc1` (stereo not drawn), for which, in the series with Trypanosoma cruzi, the IC50 was found to be 0.034 µM. The selectivity ratio in series [1] was greater than 100.

Take `Fc1cc(Cl)ccc1C(c1cncnc1)N1CCN(c2ccccc2)CC1` (stereo not drawn): the IC50 in the series with Trypanosoma cruzi is 0.078 µM. Also, the selectivity ratio in series [1] was greater than 100.

Regarding `Cc1csc(C(=O)N2CCN(C(c3ccc(C#N)cc3)c3cccnc3)CC2)n1` (stereo not drawn), the figures for the 50% inhibitory concentration (IC50) in the series on Trypanosoma cruzi and in the series with L6 were 0.513 µM and greater than 100 µM, respectively. Further, the selectivity ratio in series [1] is greater than 100.

Turning to `COc1ccccc1N1CCN(C(c2cncnc2)c2ccc(Cl)cc2F)CC1` (stereo not drawn), the 50% inhibitory concentration (IC50) with Trypanosoma cruzi is 0.065 µM. In addition, the selectivity ratio in series [1] was greater than 100.

Turning to `O=C(Nc1ccccc1)N1CCN(C(c2ccc(Cl)cc2)c2cccnc2)CC1` (stereo not drawn), in the series on Trypanosoma cruzi, the half-maximal inhibitory concentration (IC50) is 0.009 µM. Besides, in series [1], the selectivity ratio was greater than 100.

As to `O=C(NC1CC1)N1CCN(C(c2ccc(C(F)(F)F)cc2)c2cccnc2)CC1` (stereo not drawn), the half-inhibitory concentration (IC50) in the series on Trypanosoma cruzi was greater than 1 µM; with L6, greater than 100 µM. The selectivity ratio in series [1] was greater than 100.

`O=C(Nc1ccc(Cl)cc1)N1CCN(C(c2ccc(Cl)cc2)c2cncnc2)CC1` (stereo not drawn): the half-maximal inhibitory concentration (IC50) with Trypanosoma cruzi turned out to be 0.022 µM. Moreover, the selectivity ratio in series [1] is greater than 100.

As for `CC(C)c1ccc(S(=O)(=O)N2CCN(C(c3ccc(Cl)cc3)c3cccnc3)CC2)cc1` (stereo not drawn), the half-maximal inhibitory concentration (IC50) in the series on Trypanosoma cruzi was determined as 0.012 µM. Besides, the selectivity ratio in series [1] is greater than 100.

For the molecule `O=C(Nc1ccccc1)N1CCN(C(c2cccnc2)c2ccc(Cl)cc2F)CC1` (stereo not drawn), the IC50 in the series with Trypanosoma cruzi amounted to 0.006 µM. Further, the selectivity ratio in series [1] is greater than 100.

Regarding `N#Cc1ccc(C(c2cccnc2)N2CCN(c3nccs3)CC2)cc1` (stereo not drawn), the results for the IC50 in the series on Trypanosoma cruzi and in the series with L6 were 0.05 µM and greater than 100 µM, respectively. In series [1], the selectivity ratio is greater than 100.

Turning to `COc1ccccc1N1CCN(C(c2ccc(OC(C)C)cc2)c2cccnc2)CC1` (stereo not drawn), the IC50 in the series on Trypanosoma cruzi worked out at 0.028 µM. In series [1], the selectivity ratio was greater than 100.
